Consider 1 molecule from ChEMBL document CHEMBL4024748, “Development of Potent Type I Protein Arginine Methyltransferase (PRMT) Inhibitors of Leukemia Cell Proliferation” (J Med Chem, 2017).

Data set [1] deals with Histone-arginine methyltransferase CARM1 (Homo sapiens, UniProt Q86X55). Put plainly: Inhibition of PRMT4 (unknown origin) incubated for 15 mins followed by substrate addition measured after 60 mins by AlphaLisa method. The essentials:
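Enzyme preincubated with compound for 15 min at room temperature in 1x assay buffer (final DMSO 1%), then substrate added. The reaction ran for 60 min at room temperature. AlphaLISA bead mix was then added and incubated for 60 min at room temperature in subdued light. The luminescent signal was read and IC50 derived by curve fitting.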

Data set [2] addresses Protein arginine N-methyltransferase 1 (Homo sapiens) (UniProt Q99873). In words: Inhibition of PRMT1 in human MV411 cells assessed as reduction in H4R3me2a levels after 48 hrs by Western blot analysis. Format: cell-based. The essentials:
(§1)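 MV4-11 cells treated with compound for 48 h. ADMA, SDMA and H4R3me2a read by western blot. Blots blocked in 5% nonfat milk in PBST, primary antibodies overnight at 4°C, HRP anti-rabbit secondary at 1:10000 for 1 h.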

The next data set deals with REH. Put plainly: Cytotoxicity against human REH cells assessed as decrease in cell viability after 96 hrs by Cell-Titer Glo assay. Type of data set: functional, cell-based. The essentials: (§2)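 Cells kept at 37°C, 5% CO2, exposed to compound or DMSO control for 96 h. Viability read by CellTiter-Glo luminescence after 2 min shaking to lyse and 10 min at room temperature. Triplicate wells, normalised to control cells. For long-term growth, log-phase seeding densities; cells counted and replated to the starting density with fresh compound on days 4 and 8.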

The next data set concerns MV4-11. In words: Downregulation of MEIS1 mRNA levels in human MV4-11 cells by qRT-PCR analysis. Format: functional, cell-based. The essentials: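 MV4-11 cells treated with compound. mRNA measured by SYBR Green qRT-PCR with B2M as internal control. Fold change from ΔΔCt. Samples run in triplicate, mean ± SD.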
Data set [3] concerns the target Protein arginine N-methyltransferase 6 (Homo sapiens, UniProt Q96LA8). In words: Inhibition of PRMT6 (unknown origin) incubated for 15 mins followed by substrate addition measured after 60 mins by AlphaLisa method. The essentials: (§3)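 AlphaLISA. Enzyme and substrate in 1x assay buffer, compound at 1% DMSO final. Enzyme preincubated with compound 15 min at room temperature, then substrate added. Reaction 60 min at room temperature, then bead mix added and incubated 60 min under subdued light before signal read.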

Data set [4] has as its target Histone acetyltransferase KAT2A (Homo sapiens) (UniProt Q92830). Put plainly: Inhibition of GCN5 (unknown origin) at 50 uM incubated for 15 mins followed by substrate addition measured after 60 mins by radioisotope assay.
Data set [5] has as its target Histone-lysine N-methyltransferase PRDM9 (Homo sapiens) (UniProt Q9NQV7). Put plainly: Inhibition of PRDM9 (unknown origin) at 50 uM incubated for 15 mins followed by substrate addition measured after 60 mins by AlphaLisa method. The essentials: as §3
Data set [6] deals with Protein arginine N-methyltransferase 1 (Rattus norvegicus, UniProt Q63009). In words: Inhibition of rat His-tagged PRMT1 (11 to 353 residues) expressed in Escherichia coli BL21(DE3) using biotinylated H4 peptide (1 to 21 residues) as substrate preincubated for 15 mins followed by substrate addition measured after 60 mins in presence of [3H]SAM by microbeta counting method. The essentials:
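Radiometric assay in modified Tris buffer. His6-rPRMT1(11–353) preincubated with compound 15 min at RT, then substrate and [3H]-SAM added. Reaction 60 min at RT, stopped with cold stop solution, transferred to Flashplate for 60 min, washed with water/0.1% Tween-20, counted on Microbeta. IC50 from curve fit.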

The nature of data set [7]: Cytotoxicity against human RCTEC cells assessed as decrease in cell viability at 6.25 to 25 uM after 96 hrs by Cell-Titer Glo assay. Type of data set: cell-based. The essentials: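 Normal HUV-EC-C, MRC-5 and RCTEC cells at 37°C, 5% CO2, given compound or DMSO control for 96 h. Viability by CellTiter-Glo luminescence after 2 min shaking and 10 min at room temperature. Triplicate wells, normalised to control cells.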

The target in data set [8] is Protein arginine N-methyltransferase 1 (Rattus norvegicus) (UniProt Q63009). Put plainly: Binding affinity to rat His-tagged PRMT1 (11 to 353 residues) expressed in Escherichia coli BL21(DE3) at 200 uM by 1D 1H CPMG-NMR spectroscopic method. The essentials: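 Rat PRMT1 (11–353), N-His6, expressed in E. coli BL21(DE3) with 0.4 mM IPTG at 16°C. Purified by Ni affinity and Superdex200. NMR used 5 µM PRMT1 in phosphate buffer pH 7.4 (20 mM NaH2PO4, 20 mM Na2HPO4, 100 mM NaCl) in D2O. Ligand at 200 µM in 5% DMSO-d6. CPMG run with 5, 2 and 1 µM PRMT1, plus STD.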

The subject of a further data set is RCH-ACV. In words: Cytotoxicity against human RCH-ACV cells assessed as decrease in cell viability after 96 hrs by Cell-Titer Glo assay. Type of data set: functional, cell-based. The essentials: as §2
For data set [9], the target named is DNMT3A2/3L complex (Homo sapiens) (UniProt Q9Y6K1+Q9UJW3). Put plainly: Inhibition of DNMT3A/3L (unknown origin) at 50 uM incubated for 15 mins followed by substrate addition measured after 60 mins by radioisotope assay. Type of data set: protein-complex assay.
Data set [10] deals with DNA (cytosine-5)-methyltransferase 1 (Homo sapiens) (UniProt P26358). In words: Inhibition of DNMT1 (unknown origin) at 50 uM incubated for 15 mins followed by substrate addition measured after 60 mins by radioisotope assay.
Data set [11] concerns the target Protein arginine N-methyltransferase 1 (Homo sapiens) (UniProt Q99873). In words: Inhibition of PRMT1 in human MV411 cells assessed as increase in SDMA levels after 48 hrs by Western blot analysis. Format: cell-based. The essentials: as §1

Activity calls are given as the source filed them. No cut-off for these calls is given here.

Sequence of Protein arginine N-methyltransferase 1 (Homo sapiens) (Q99873 whole entry, looked up): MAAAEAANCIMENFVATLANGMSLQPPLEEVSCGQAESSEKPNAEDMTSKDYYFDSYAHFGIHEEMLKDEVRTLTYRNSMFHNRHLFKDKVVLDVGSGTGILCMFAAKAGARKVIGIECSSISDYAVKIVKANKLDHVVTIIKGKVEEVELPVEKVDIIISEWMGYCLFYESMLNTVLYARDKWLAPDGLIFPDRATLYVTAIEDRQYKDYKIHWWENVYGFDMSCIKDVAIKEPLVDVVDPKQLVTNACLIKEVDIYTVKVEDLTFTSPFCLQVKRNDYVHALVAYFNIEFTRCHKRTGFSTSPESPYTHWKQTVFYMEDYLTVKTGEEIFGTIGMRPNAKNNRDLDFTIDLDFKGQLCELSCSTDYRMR
Sequence of Histone-lysine N-methyltransferase PRDM9 (Homo sapiens) (Q9NQV7 whole entry, the tested form may be a part): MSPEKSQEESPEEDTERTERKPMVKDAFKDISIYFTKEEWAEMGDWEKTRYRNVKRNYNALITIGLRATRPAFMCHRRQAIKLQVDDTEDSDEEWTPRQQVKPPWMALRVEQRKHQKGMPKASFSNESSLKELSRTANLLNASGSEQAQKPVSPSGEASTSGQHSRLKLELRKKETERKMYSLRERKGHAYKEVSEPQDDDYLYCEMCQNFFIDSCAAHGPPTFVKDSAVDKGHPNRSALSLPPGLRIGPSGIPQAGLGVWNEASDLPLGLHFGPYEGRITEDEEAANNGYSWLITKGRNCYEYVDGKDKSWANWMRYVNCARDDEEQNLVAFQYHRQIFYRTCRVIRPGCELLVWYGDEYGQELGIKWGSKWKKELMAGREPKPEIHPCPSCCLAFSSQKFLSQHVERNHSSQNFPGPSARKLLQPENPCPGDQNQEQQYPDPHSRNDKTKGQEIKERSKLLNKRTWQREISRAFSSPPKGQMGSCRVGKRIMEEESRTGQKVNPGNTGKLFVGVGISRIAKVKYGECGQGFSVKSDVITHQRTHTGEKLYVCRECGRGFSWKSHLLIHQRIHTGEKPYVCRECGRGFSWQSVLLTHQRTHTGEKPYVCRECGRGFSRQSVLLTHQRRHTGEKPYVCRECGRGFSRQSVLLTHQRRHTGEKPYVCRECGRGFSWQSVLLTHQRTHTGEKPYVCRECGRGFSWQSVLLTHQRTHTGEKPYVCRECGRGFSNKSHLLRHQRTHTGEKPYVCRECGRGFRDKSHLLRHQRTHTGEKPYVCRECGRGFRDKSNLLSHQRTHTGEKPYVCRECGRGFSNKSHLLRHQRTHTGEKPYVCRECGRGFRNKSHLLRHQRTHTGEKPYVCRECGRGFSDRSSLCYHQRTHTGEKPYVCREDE
Sequence of DNA (cytosine-5)-methyltransferase 1 (Homo sapiens) (P26358 whole entry): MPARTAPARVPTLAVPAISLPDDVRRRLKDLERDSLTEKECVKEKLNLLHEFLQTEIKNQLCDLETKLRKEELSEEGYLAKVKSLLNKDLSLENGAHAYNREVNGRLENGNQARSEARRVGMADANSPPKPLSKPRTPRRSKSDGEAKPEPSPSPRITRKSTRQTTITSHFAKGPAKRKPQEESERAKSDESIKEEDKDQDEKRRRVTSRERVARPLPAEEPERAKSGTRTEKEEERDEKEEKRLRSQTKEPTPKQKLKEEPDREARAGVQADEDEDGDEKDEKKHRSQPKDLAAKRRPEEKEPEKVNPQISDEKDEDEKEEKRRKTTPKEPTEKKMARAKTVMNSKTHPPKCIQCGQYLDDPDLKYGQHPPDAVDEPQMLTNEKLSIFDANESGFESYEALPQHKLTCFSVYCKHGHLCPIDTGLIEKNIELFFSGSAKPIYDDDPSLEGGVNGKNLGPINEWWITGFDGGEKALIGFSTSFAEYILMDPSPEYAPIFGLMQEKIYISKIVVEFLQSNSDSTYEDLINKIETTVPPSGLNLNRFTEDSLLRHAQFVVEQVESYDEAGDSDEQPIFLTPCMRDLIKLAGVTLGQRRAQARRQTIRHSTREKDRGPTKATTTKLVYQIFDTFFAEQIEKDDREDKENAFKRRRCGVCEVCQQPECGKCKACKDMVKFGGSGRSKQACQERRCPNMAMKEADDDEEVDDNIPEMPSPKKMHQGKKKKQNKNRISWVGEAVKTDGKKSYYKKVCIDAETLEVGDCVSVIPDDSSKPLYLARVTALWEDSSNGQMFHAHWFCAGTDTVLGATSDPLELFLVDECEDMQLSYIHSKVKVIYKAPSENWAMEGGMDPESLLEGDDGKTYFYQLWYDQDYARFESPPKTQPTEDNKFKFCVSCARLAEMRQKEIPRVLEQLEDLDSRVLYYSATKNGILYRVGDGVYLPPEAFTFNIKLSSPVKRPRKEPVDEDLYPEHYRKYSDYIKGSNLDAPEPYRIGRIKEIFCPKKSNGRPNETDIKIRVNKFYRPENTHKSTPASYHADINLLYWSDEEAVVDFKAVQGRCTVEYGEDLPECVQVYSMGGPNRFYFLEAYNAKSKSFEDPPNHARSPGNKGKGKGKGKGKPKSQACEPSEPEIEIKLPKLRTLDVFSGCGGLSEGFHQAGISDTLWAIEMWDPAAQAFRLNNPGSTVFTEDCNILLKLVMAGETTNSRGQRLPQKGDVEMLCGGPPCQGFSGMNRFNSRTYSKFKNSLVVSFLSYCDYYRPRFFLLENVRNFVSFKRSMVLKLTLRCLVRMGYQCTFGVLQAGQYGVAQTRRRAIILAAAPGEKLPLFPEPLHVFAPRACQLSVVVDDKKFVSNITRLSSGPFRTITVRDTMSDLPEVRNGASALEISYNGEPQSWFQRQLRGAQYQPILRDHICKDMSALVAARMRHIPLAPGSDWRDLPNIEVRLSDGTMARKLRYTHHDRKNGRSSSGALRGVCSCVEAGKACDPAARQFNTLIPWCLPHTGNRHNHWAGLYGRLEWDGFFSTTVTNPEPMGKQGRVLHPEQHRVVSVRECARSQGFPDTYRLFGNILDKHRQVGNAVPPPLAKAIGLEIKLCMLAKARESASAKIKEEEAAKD
Sequence of Histone-arginine methyltransferase CARM1 (Q86X55 whole entry): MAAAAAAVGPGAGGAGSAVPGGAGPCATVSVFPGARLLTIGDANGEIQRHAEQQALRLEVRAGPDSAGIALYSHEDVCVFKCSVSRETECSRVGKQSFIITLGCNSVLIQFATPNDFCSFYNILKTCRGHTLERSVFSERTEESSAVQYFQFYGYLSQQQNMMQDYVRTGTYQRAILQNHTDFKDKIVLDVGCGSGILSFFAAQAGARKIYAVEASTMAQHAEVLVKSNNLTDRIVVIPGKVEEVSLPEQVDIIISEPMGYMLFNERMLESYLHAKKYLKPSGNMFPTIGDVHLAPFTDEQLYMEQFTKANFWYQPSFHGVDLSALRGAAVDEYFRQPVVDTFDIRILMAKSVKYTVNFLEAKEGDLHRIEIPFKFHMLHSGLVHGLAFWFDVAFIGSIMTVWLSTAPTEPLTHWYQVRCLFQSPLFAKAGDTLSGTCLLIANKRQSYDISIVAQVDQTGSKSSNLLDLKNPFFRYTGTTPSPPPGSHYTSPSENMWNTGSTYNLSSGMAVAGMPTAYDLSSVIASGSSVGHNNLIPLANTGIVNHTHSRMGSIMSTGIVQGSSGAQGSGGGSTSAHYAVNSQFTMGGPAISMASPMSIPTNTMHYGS
Sequence of Protein arginine N-methyltransferase 6 (Q96LA8 whole entry): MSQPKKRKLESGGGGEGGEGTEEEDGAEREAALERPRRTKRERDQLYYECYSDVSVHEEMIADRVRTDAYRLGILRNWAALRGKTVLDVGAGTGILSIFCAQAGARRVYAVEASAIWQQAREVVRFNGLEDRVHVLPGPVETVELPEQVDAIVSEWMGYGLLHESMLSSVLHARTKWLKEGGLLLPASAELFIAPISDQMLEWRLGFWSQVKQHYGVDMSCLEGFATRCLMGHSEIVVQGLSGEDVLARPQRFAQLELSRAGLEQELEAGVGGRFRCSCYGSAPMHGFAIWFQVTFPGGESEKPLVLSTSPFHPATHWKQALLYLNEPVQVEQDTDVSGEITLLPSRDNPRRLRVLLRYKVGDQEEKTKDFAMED
Sequence of Protein arginine N-methyltransferase 1 (Rattus norvegicus) (Q63009 whole entry, looked up, the tested form may be a part): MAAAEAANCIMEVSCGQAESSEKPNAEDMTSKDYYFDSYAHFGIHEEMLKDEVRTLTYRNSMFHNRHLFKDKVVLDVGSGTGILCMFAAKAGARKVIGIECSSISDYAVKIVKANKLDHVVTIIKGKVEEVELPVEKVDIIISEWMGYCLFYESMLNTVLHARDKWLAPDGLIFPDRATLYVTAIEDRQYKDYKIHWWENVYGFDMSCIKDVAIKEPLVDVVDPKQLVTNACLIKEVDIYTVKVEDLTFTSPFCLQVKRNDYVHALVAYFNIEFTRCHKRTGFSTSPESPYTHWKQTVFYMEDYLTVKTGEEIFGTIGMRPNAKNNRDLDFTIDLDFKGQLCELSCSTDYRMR
Sequence of Protein arginine N-methyltransferase 1 (Q63009 whole entry, the tested form may be a part): as the sequence (Q63009 whole entry, looked up, the tested form may be a part) above

On to `CN(CCN)Cc1ccccc1Sc1ccccc1Cl`, for which the results for the IC50 in data set [1], in data set [3] and in data set [6] were 63 nM, 1.2 nM and 5.3 nM, respectively. Also, the inhibition result in data set [2] and in [11] was “Dose-dependent effect” in each case. In addition, the Activity result in the data set with REH is “Dose-dependent effect”; with MV4-11 it was “Dose-dependent effect”; in data set [7] it was “Non-Toxic”; with RCH-ACV, “Dose-dependent effect”. Further, the inhibition entry in [4], in [5], in data set [9] and in data set [10] was “Active” in each case. For the same molecule, in data set [8], the outcome was Active.
